Results: ChEMBL document CHEMBL1139486, “Novel benzopyridothiadiazepines as potential active antitumor agents” (J Med Chem, 2005)

Legend:
[1] = system: L1210; assay: Antiproliferative activity against mouse L1210 cells after 48 hrs relative control; type: functional, cell-based; conditions: L1210, 48 h
Procedure, shortened: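 L1210 cells grown in RPMI 1640 with 10% fetal calf serum, 2 mM L-glutamine, penicillin/streptomycin and 10 mM HEPES (pH 7.4). Cells were exposed 48 h to graded drug concentrations, then MTT was added for 4 h at 37 °C. Formazan was dissolved in DMSO and OD read at 540 nm. IC50 came from linear regression on the linear part of the dose-response curve, in triplicate.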

[2] = system: DU-145; assay: Antiproliferative activity against DU145 cells; type: functional, Homo sapiens
[3] = system: P388; assay: Antiproliferative activity against P388 cells; type: functional, Mus musculus
[4] = system: A549; assay: Antiproliferative activity against A549 cells; type: functional, Homo sapiens
[5] = Antiproliferative activity against KB3-1 cells; type: functional, Homo sapiens, KB 3-1
[6] = Antiproliferative activity against adriamycin-resistant KB A1 cells; type: functional, Homo sapiens
[7] = system: IGROV-1; assay: Antiproliferative activity against IGROV1 cells; type: functional, Homo sapiens
[8] = system: L1210; assay: Cell cycle perturbations in mouse L1210 cells assessed as accumulation in G1 phase after 21 hrs at 1 uM relative to control; type: functional
[9] = system: L1210; assay: Cell cycle perturbations in mouse L1210 cells assessed as accumulation in S phase after 21 hrs at 1 uM relative to control; type: functional
[10] = system: L1210; assay: Cell cycle perturbations in mouse L1210 cells assessed as accumulation in G2+M phase after 21 hrs at 1 uM relative to control; type: functional
[11] = system: L1210; assay: Cell cycle perturbations in mouse L1210 cells assessed as accumulation in 8N phase after 21 hrs at 1 uM relative to control; type: functional
[12] = biological target: Tubulin; assay: Inhibition of tubulin polymerization; type: protein-complex assay, Homo sapiens
[13] = system: L1210; assay: Cell cycle perturbations in mouse L1210 cells assessed as accumulation in G1 phase after 21 hrs at 2.5 uM relative to control; type: functional
[14] = system: L1210; assay: Cell cycle perturbations in mouse L1210 cells assessed as accumulation in S phase after 21 hrs at 2.5 uM relative to control; type: functional
[15] = system: L1210; assay: Cell cycle perturbations in mouse L1210 cells assessed as accumulation in G2+M phase after 21 hrs at 2.5 uM relative to control; type: functional
[16] = system: L1210; assay: Cell cycle perturbations in mouse L1210 cells assessed as accumulation in 8N phase after 21 hrs at 2.5 uM relative to control; type: functional
[17] = system: L1210; assay: Cell cycle perturbations in mouse L1210 cells assessed as accumulation in G1 phase after 21 hrs at 5 uM relative to control; type: functional
Procedure, shortened: (§1)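 L1210 cells in RPMI 1640 with 10% fetal calf serum, 2 mM L-glutamine, antibiotics and 10 mM HEPES (pH 7.4) were exposed for 21 h (two doubling times). They were fixed in 70% ethanol and stained 30 min at 20 °C in D-PBS with […] RNAse and […] propidium iodide. 10⁴ cells per sample were analysed by flow cytometry for % G1, S, G2+M and 8N.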

[18] = system: L1210; assay: Cell cycle perturbations in mouse L1210 cells assessed as accumulation in S phase after 21 hrs at 5 uM relative to control; type: functional; procedure, shortened: as §1
[19] = system: L1210; assay: Cell cycle perturbations in mouse L1210 cells assessed as accumulation in G2+M phase after 21 hrs at 5 uM relative to control; type: functional; procedure, shortened: as §1
[20] = system: L1210; assay: Cell cycle perturbations in mouse L1210 cells assessed as accumulation in 8N phase after 21 hrs at 5 uM relative to control; type: functional; procedure, shortened: as §1
[21] = system: L1210; assay: Cell cycle perturbations in mouse L1210 cells assessed as accumulation in G1 phase after 21 hrs at 2 uM relative to control; type: functional; procedure, shortened: as §1
[22] = system: L1210; assay: Cell cycle perturbations in mouse L1210 cells assessed as accumulation in S phase after 21 hrs at 2 uM relative to control; type: functional; procedure, shortened: as §1
[23] = system: L1210; assay: Cell cycle perturbations in mouse L1210 cells assessed as accumulation in G2+M phase after 21 hrs at 2 uM relative to control; type: functional; procedure, shortened: as §1
[24] = system: L1210; assay: Cell cycle perturbations in mouse L1210 cells assessed as accumulation in 8N phase after 21 hrs at 2 uM relative to control; type: functional; procedure, shortened: as §1

| SMILES | IC50 [1] [µM] | other results |
| --- | --- | --- |
| COc1ccc(CN2C=CC=C3C2=Nc2ccccc2S(=O)(=O)N3C)cc1 | > 10 |  |
| COc1ccc(CCN2C=CC=C3C2=Nc2ccccc2S(=O)(=O)N3C)cc1 | 0.3 | Activity [2]: 0.55 µM; Activity [3]: 0.33 µM; Activity [4]: 0.45 µM; Activity [5]: 0.24 µM; Activity [6]: 0.3 µM; Activity [7]: 0.34 µM; Activity [8]: 6%; Activity [9]: 8%; Activity [10]: 32%; Activity [11]: 54%; IC50 [12]: 3.8 µM |
| COc1ccc(CCCN2C=CC=C3C2=Nc2ccc(Cl)cc2S(=O)(=O)N3C)cc1 | > 10 |  |
| COc1cc(CCN2C=CC=C3C2=Nc2ccccc2S(=O)(=O)N3C)cc(OC)c1OC | > 10 |  |
| CCN(CC)CCN1c2ccccc2N=C2C(=CC=CN2CCc2ccc(OC)cc2)S1(=O)=O | > 10 |  |
| COc1ccc(CCN2c3cc(Cl)ccc3N(C)S(=O)(=O)c3cccnc32)cc1 | > 100 |  |
| COc1ccc(CN2C=CC=C3C2=Nc2cc(C(F)(F)F)ccc2S(=O)(=O)N3C)cc1 | > 10 |  |
| COc1ccc(CCN2C=CC=C3C2=Nc2ccc(Cl)cc2S(=O)(=O)N3C)cc1 | 1.3 | Activity [13]: 4%; Activity [14]: 6%; Activity [15]: 24%; Activity [16]: 66% |
| COc1ccc(CCN2C=CC=C3C2=Nc2cc(OC)ccc2S(=O)(=O)N3C)cc1 | > 10 |  |
| COc1ccc(CCN2c3ccccc3S(=O)(=O)N(C)c3cccnc32)cc1 | > 10 |  |
| COc1ccc(CCCN2c3ccccc3N(C)S(=O)(=O)c3cccnc32)cc1 | > 10 |  |
| COc1ccc(CCN2C=CC=C3C2=Nc2cc(C)ccc2S(=O)(=O)N3C)cc1 | 1.4 | Activity [17]: 5%; Activity [18]: 8%; Activity [19]: 19%; Activity [20]: 68% |
| CN1C2=CC=CN(CCc3ccc(OCc4ccccc4)cc3)C2=Nc2ccccc2S1(=O)=O | > 10 |  |
| COc1cc(CCN2c3ccccc3S(=O)(=O)N(C)c3cccnc32)cc(OC)c1OC | > 10 |  |
| COc1ccc(CCN2c3cc(OC)ccc3N(C)S(=O)(=O)c3cccnc32)cc1 | > 10 |  |
| COc1ccc(CN2c3cc(C)ccc3N(C)S(=O)(=O)c3cccnc32)cc1 | 6.9 |  |
| COc1ccc(CN2C=CC=C3C2=Nc2ccccc2N(Cc2ccc(OC)cc2)S3(=O)=O)cc1 | > 100 |  |
| COc1ccc(CCN2C=CC=C3C2=Nc2ccccc2N(Cc2ccc(OC)cc2)S3(=O)=O)cc1 | > 100 |  |
| COc1ccc(CN2c3cc(C(F)(F)F)ccc3S(=O)(=O)N(C)c3cccnc32)cc1 | > 10 |  |

| SMILES | IC50 [1] [µM] | other results |
| --- | --- | --- |
| COc1ccc(CCN2c3ccccc3N(Cc3ccc(OC)cc3)S(=O)(=O)c3cccnc32)cc1 | > 100 |  |
| COc1ccc(CN2c3ccccc3N(C)S(=O)(=O)c3cccnc32)cc1 | 9.6 |  |
| CCN(CC)CCN1c2ccccc2N(CCc2ccc(OC)cc2)c2ncccc2S1(=O)=O | > 10 |  |
| COc1ccc(CCCN2C=CC=C3C2=Nc2cc(C(F)(F)F)ccc2S(=O)(=O)N3C)cc1 | > 10 |  |
| COc1ccc(CCN2C=CC=C3C2=Nc2cc(Cl)ccc2S(=O)(=O)N3C)cc1 | 1.3 | Activity [17]: 7%; Activity [18]: 6%; Activity [19]: 26%; Activity [20]: 61% |
| COc1ccc(CCN2C=CC=C3C2=Nc2cc(Cl)ccc2N(C)S3(=O)=O)cc1 | 0.19 | Activity [8]: 8%; Activity [9]: 10%; Activity [10]: 19%; Activity [11]: 63% |
| COc1ccc(CN2c3cc(Cl)ccc3S(=O)(=O)N(C)c3cccnc32)cc1 | > 10 |  |
| COc1ccc(CCCN2C=CC=C3C2=Nc2cc(Cl)ccc2S(=O)(=O)N3C)cc1 | > 10 |  |
| COc1ccc(CCN2C=CC=C3C2=Nc2cc(C)ccc2N(C)S3(=O)=O)cc1 | 0.41 | Activity [21]: 2%; Activity [22]: 2%; Activity [23]: 12%; Activity [24]: 84% |
| COc1ccc(CN2C=CC=C3C2=Nc2cc(Cl)ccc2S(=O)(=O)N3C)cc1 | 1.5 |  |
| COc1ccc(CN2C=CC=C3C2=Nc2cc(Cl)ccc2N(C)S3(=O)=O)cc1 | 5.4 |  |
| COc1ccc(CN2C=CC=C3C2=Nc2cc(OC)ccc2N(C)S3(=O)=O)cc1 | > 10 |  |
| COc1ccc(CCN2c3cc(Cl)ccc3S(=O)(=O)N(C)c3cccnc32)cc1 | > 10 |  |
| COc1ccc(CCN2c3ccccc3N(C)S(=O)(=O)c3cccnc32)cc1 | > 10 |  |
| COc1ccc(CCCN2C=CC=C3C2=Nc2ccccc2S(=O)(=O)N3C)cc1 | > 10 |  |
| COc1ccc(CN2c3cc(Cl)ccc3N(C)S(=O)(=O)c3cccnc32)cc1 | 8.7 |  |
| COc1ccc(CCN2C=CC=C3C2=Nc2cc(OC)ccc2N(C)S3(=O)=O)cc1 | 1.5 | Activity [17]: 5%; Activity [18]: 7%; Activity [19]: 17%; Activity [20]: 71% |
| COc1ccc(CN2C=CC=C3C2=Nc2ccc(Cl)cc2S(=O)(=O)N3C)cc1 | > 10 |  |
| COc1ccc(CCCN2C=CC=C3C2=Nc2cc(OC)ccc2S(=O)(=O)N3C)cc1 | > 50 |  |

| SMILES | IC50 [1] [µM] | other results |
| --- | --- | --- |
| COc1ccc(CN2c3cc(OC)ccc3N(C)S(=O)(=O)c3cccnc32)cc1 | 8.3 |  |
| COc1ccc(CN2C=CC=C3C2=Nc2ccccc2N(C)S3(=O)=O)cc1 | > 10 |  |
| COc1ccc(CN2C=CC=C3C2=Nc2cc(OC)ccc2S(=O)(=O)N3C)cc1 | > 50 |  |
| COc1ccc(CCN2C=CC=C3C2=Nc2cc(C(F)(F)F)ccc2S(=O)(=O)N3C)cc1 | > 10 |  |
| CN(C)CCOc1ccc(CCN2C=CC=C3C2=Nc2ccccc2S(=O)(=O)N3C)cc1 | > 10 |  |
| COc1ccc(CN2c3ccccc3S(=O)(=O)N(C)c3cccnc32)cc1 | > 10 |  |
| COc1cc(CN2c3ccccc3S(=O)(=O)N(C)c3cccnc32)cc(OC)c1OC | > 10 |  |
| CN1C2=CC=CN(CCc3ccc(O)cc3)C2=Nc2ccccc2S1(=O)=O | > 10 |  |
| COc1ccc(CN2c3ccccc3N(Cc3ccc(OC)cc3)S(=O)(=O)c3cccnc32)cc1 | > 100 |  |
| COc1ccc(CN2c3cc(C)ccc3S(=O)(=O)N(C)c3cccnc32)cc1 | > 10 |  |
| COc1ccc(CCCN2C=CC=C3C2=Nc2cc(C)ccc2S(=O)(=O)N3C)cc1 | > 10 |  |
| COc1ccc(CCN2c3cc(C)ccc3N(C)S(=O)(=O)c3cccnc32)cc1 | > 10 |  |
| COc1ccc(CCCN2C=CC=C3C2=Nc2ccccc2N(C)S3(=O)=O)cc1 | 8.3 |  |
| COc1cc(CN2C=CC=C3C2=Nc2ccccc2S(=O)(=O)N3C)cc(OC)c1OC | > 10 |  |
| COc1ccc(CN2C=CC=C3C2=Nc2cc(C)ccc2S(=O)(=O)N3C)cc1 | 9 |  |
| COc1ccc(CCN2c3ccc(Cl)cc3N(C)S(=O)(=O)c3cccnc32)cc1 | > 10 |  |
| COc1ccc(CN2C=CC=C3C2=Nc2cc(C)ccc2N(C)S3(=O)=O)cc1 | 9.2 |  |
| COc1ccc(CN2C=CC=C3C2=Nc2ccc(Cl)cc2N(C)S3(=O)=O)cc1 | 4.1 |  |
